Assay results from ChEMBL document CHEMBL2157866, “Virtual screening and computational optimization for the discovery of covalent prolyl oligopeptidase inhibitors with activity in human cells” (J Med Chem, 2012).

Experiments:
[1] = substrate: Cc1cc(=O)oc2cc(NC(=O)[C@@H]3CCCN3C(=O)CNC(=O)OCc3ccccc3)ccc12; assay: Activity of human recombinant POP incubated for 30 mins by fluorimetric assay
In short: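 Recombinant human POP/PREP stock diluted in PBS containing 1 mg/mL BSA. Increasing Z-Gly-Pro-AMC concentrations added; fluorescence (ex/em 360/460 nm) followed for 30 min at 37 °C. KM determined graphically from a double-reciprocal Michaelis–Menten plot.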

[2] = substrate: Cc1cc(=O)oc2cc(NC(=O)[C@@H]3CCCN3C(=O)CNC(=O)OCc3ccccc3)ccc12; assay: Activity of POP in human LN18 cell extracts incubated for 30 mins by fluorimetric assay
In short: (§1)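 Confluent cell monolayers lysed in PBS with 0.1% Triton X-100. Increasing Z-Gly-Pro-AMC concentrations added; fluorescence increase (ex/em 360/460 nm) recorded for 30 min at 37 °C. KM read graphically from a double-reciprocal Michaelis–Menten plot.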

[3] = substrate: Cc1cc(=O)oc2cc(NC(=O)[C@@H]3CCCN3C(=O)CNC(=O)OCc3ccccc3)ccc12; assay: Activity of POP in human LN229 cell extracts incubated for 30 mins by fluorimetric assay; in short: as §1
[4] = substrate: Cc1cc(=O)oc2cc(NC(=O)[C@@H]3CCCN3C(=O)CNC(=O)OCc3ccccc3)ccc12; assay: Activity of POP in human LNZ308 cell extracts incubated for 30 mins by fluorimetric assay; in short: as §1
[5] = substrate: Cc1cc(=O)oc2cc(NC(=O)[C@@H]3CCCN3C(=O)CNC(=O)OCc3ccccc3)ccc12; assay: Activity of POP in human HCEC cell extracts incubated for 30 mins by fluorimetric assay; in short: as §1

B1: Prolyl endopeptidase (Homo sapiens), P48147 (protein)
chain: MLSLQYPDVYRDETAVQDYHGHKICDPYAWLEDPDSEQTKAFVEAQNKITVPFLEQCPIRGLYKERMTELYDYPKYSCHFKKGKRYFYFYNTGLQNQRVLYVQDSLEGEARVFLDPNILSDDGTVALRGYAFSEDGEYFAYGLSASGSDWVTIKFMKVDGAKELPDVLERVKFSCMAWTHDGKGMFYNSYPQQDGKSDGTETSTNLHQKLYYHVLGTDQSEDILCAEFPDEPKWMGGAELSDDGRYVLLSIREGCDPVNRLWYCDLQQESSGIAGILKWVKLIDNFEGEYDYVTNEGTVFTFKTNRQSPNYRVINIDFRDPEESKWKVLVPEHEKDVLEWIACVRSNFLVLCYLHDVKNILQLHDLTTGALLKTFPLDVGSIVGYSGQKKDTEIFYQFTSFLSPGIIYHCDLTKEELEPRVFREVTVKGIDASDYQTVQIFYPSKDGTKIPMFIVHKKGIKLDGSHPAFLYGYGGFNISITPNYSVSRLIFVRHMGGILAVANIRGGGEYGETWHKGGILANKQNCFDDFQCAAEYLIKEGYTSPKRLTINGGSNGGLLVAACANQRPDLFGCVIAQVGVMDMLKFHKYTIGHAWTTDYGCSDSKQHFEWLVKYSPLHNVKLPEADDIQYPSMLLLTADHDDRVVPLHSLKFIATLQYIVGRSRKQSNPLLIHVDTKAGHGAGKPTAKVIEEVSDMFAFIARCLNVDWIP
- Km [1]: 8.5 µM
- Km [2]: 8.5 µM
- Km [3]: 6.7 µM
- Km [4]: 8.1 µM
- Km [5]: 7 µM
